Test results taken from ChEMBL document CHEMBL4229460, “Design and biological evaluation of novel hybrids of 1, 5-diarylpyrazole and Chrysin for selective COX-2 inhibition” (Bioorg Med Chem, 2018).

Tests used:
B16-F10 = assay: Antiproliferative activity against mouse B16F10 cells after 48 hrs by MTT assay; format: functional, cell-based; conditions: B16-F10, 48 h
How it was run: (§1)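 Cells kept in DMEM with 10% FBS, penicillin/streptomycin, 37 °C, 5% CO₂. Seeded at 5 × 10⁴ cells/well and allowed to adhere 12 h. Exposed to 0, 0.1, 1, 10 and 100 μM (final) for 48 h. Viability read by MTT reduction at OD 570 nm with 630 nm reference. IC50 reported as mean ± SD of three independent experiments.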

HeLa = assay: Antiproliferative activity against human HeLa cells after 48 hrs by MTT assay; format: functional, cell-based
Homo sapiens = organism: Homo sapiens; assay: Selectivity index, ratio of IC50 for COX1 (unknown origin) to ratio of IC50 for COX2 (unknown origin)
How it was run: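 Enzyme ELISA kit: COX-1 or COX-2 preincubated with compound at 0, 1, 10 or 100 μM for 10 min at 37 °C in 0.1 M Tris-HCl pH 8.0, 5 mM EDTA, 2 mM phenol, 1 μM heme. Started with 100 μM arachidonic acid for 2 min at 37 °C, stopped with 1 M HCl. PGH₂ reduced by stannous chloride; PGF2α read by enzyme immunoassay at 450 nm. Index taken as the ratio of the COX IC50 values.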

MCF7 = assay: Antiproliferative activity against human MCF7 cells after 48 hrs by MTT assay; format: functional, cell-based; conditions: MCF7, 48 h
HEK-293T = assay: Cytotoxicity against human 293T cells after 48 hrs by MTT assay; format: cell-based
[1] = target: Prostaglandin G/H synthase 1 (Homo sapiens, UniProt P23219); assay: Inhibition of COX1 (unknown origin) using arachidonic acid as substrate pretreated for 10 mins followed by substrate addition and measured after 2 mins by ELISA; format: ADME
[2] = target: T1, Prostaglandin G/H synthase 2 (Homo sapiens, UniProt P35354); assay: Inhibition of COX2 (unknown origin) using arachidonic acid as substrate pretreated for 10 mins followed by substrate addition and measured after 2 mins by ELISA
T1 sequence (P35354 whole entry): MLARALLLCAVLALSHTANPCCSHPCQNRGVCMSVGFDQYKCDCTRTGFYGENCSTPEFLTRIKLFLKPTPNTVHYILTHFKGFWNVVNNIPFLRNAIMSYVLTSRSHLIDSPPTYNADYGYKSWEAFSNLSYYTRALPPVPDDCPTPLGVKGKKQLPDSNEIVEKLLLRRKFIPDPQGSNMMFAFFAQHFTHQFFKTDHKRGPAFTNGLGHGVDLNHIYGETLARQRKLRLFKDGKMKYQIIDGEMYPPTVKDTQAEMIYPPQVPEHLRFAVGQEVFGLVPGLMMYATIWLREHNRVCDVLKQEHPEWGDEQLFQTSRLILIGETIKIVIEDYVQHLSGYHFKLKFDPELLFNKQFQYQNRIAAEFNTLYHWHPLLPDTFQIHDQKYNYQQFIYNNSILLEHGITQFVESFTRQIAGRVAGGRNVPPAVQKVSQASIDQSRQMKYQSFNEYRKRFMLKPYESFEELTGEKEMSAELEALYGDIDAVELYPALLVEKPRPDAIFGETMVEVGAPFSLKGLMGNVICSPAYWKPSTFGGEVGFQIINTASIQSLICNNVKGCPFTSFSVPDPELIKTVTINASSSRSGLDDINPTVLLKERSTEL

A549 = assay: Antiproliferative activity against human A549 cells after 48 hrs by MTT assay; format: functional, cell-based; conditions: A549, 48 h; how it was run: as §1

Sequence of Prostaglandin G/H synthase 1 (P23219 whole entry): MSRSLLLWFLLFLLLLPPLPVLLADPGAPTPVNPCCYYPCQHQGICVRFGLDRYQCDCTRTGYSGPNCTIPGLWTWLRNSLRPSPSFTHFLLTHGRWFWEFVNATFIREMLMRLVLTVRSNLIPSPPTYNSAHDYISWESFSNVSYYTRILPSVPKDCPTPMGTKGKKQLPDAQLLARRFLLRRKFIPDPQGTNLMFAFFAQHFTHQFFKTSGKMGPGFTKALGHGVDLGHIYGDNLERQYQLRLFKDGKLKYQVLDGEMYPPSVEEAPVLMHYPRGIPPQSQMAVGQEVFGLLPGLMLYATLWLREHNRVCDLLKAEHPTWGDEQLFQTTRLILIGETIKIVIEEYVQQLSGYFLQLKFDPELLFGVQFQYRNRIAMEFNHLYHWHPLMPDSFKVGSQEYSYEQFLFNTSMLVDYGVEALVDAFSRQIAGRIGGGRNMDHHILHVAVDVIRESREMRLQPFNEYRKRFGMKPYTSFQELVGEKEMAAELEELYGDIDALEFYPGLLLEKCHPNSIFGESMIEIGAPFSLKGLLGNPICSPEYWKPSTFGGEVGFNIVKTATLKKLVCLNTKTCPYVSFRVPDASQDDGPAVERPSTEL

Compound	IC50 (B16-F10) [µM]	IC50 (HeLa) [µM]	Ratio IC50 (Homo sapiens)	IC50 (MCF7) [µM]	IC50 (HEK-293T) [µM]	IC50 [1] [µM]	IC50 [2] [µM]	IC50 (A549) [µM]
Cc1ccc(-n2nc(COC(=O)COc3cc(O)c4c(=O)cc(-c5ccccc5)oc4c3)cc2-c2ccc([N+](=O)[O-])cc2)cc1	2.71	18.4	32.1	15.8	216	44.8	1.39	5.88
Cc1ccc(-c2cc(C(F)(F)F)nn2-c2ccc(S(N)(=O)=O)cc2)cc1 [CELECOXIB]	19.2	15.7		26.8	225			16.1
Cc1ccc(-n2nc(COC(=O)COc3cc(O)c4c(=O)cc(-c5ccccc5)oc4c3)cc2-c2ccc(Cl)c(Cl)c2)cc1	7.61	6.06	5.56	22.2	273	27.9	5.02	> 100
Cc1cccc(-c2cc(COC(=O)COc3cc(O)c4c(=O)cc(-c5ccccc5)oc4c3)nn2-c2ccc(Cl)cc2)c1	4.95	4.06	15.6	23.4	162	27.6	1.77	32.1
COc1ccc(-c2cc(COC(=O)COc3cc(O)c4c(=O)cc(-c5ccccc5)oc4c3)nn2-c2ccccc2)cc1	1.76	2.72	75.9	7.1	257	41.3	0.54	10.6
Cc1ccc(-c2cc(COC(=O)COc3cc(O)c4c(=O)cc(-c5ccccc5)oc4c3)nn2-c2ccc(C)cc2)cc1	3.51	2.87	96	3.23	197	41.2	0.42	2.87
O=C(COc1cc(O)c2c(=O)cc(-c3ccccc3)oc2c1)OCc1cc(-c2cccc(Cl)c2)n(-c2ccccc2)n1	7.86	1.75	10.1	32.9	188	44.8	4.43	4.71
Cc1ccc(-n2nc(COC(=O)COc3cc(O)c4c(=O)cc(-c5ccccc5)oc4c3)cc2-c2ccc(C(F)(F)F)cc2)cc1	7.44	4.32	5.92	6.21	212	29.7	5.02	5.07
Cc1ccc(-n2nc(COC(=O)COc3cc(O)c4c(=O)cc(-c5ccccc5)oc4c3)cc2-c2ccc(Cl)cc2)cc1	20.8	2.67	> 23	> 100	299	> 50	2.12	3.68
Cc1cccc(-c2cc(COC(=O)COc3cc(O)c4c(=O)cc(-c5ccccc5)oc4c3)nn2-c2ccccc2)c1	2.85	1.95	28.7	10.8	316	39.1	1.36	> 100
O=C(COc1cc(O)c2c(=O)cc(-c3ccccc3)oc2c1)OCc1cc(-c2ccc(Cl)c(Cl)c2)n(-c2ccc(Cl)cc2)n1	6.08	4.72	3.86	12.1	268	33.1	8.58	3.62
O=C(COc1cc(O)c2c(=O)cc(-c3ccccc3)oc2c1)OCc1cc(-c2ccc(Cl)cc2)n(-c2ccccc2)n1	15.6	1.65	> 35	47	227	> 50	1.41	> 100
Cc1ccc(-n2nc(COC(=O)COc3cc(O)c4c(=O)cc(-c5ccccc5)oc4c3)cc2-c2cccc(C)c2)cc1	4.33	1.31	27	3.25	398	32.2	1.19	11.6
COc1cccc(-c2cc(COC(=O)COc3cc(O)c4c(=O)cc(-c5ccccc5)oc4c3)nn2-c2ccccc2)c1	6.92	13.6	21	5.12	317	25.5	1.21	13.6
O=C(COc1cc(O)c2c(=O)cc(-c3ccccc3)oc2c1)OCc1cc(-c2ccccc2)n(-c2ccccc2)n1	1.57	2.41	13.1	3.47	173	32.9	2.2	3.23
Cc1ccc(-n2nc(COC(=O)COc3cc(O)c4c(=O)cc(-c5ccccc5)oc4c3)cc2-c2cccc(Cl)c2)cc1	3.85	25.5	10.3	22	161	49.6	4.8	8.17
O=C(COc1cc(O)c2c(=O)cc(-c3ccccc3)oc2c1)OCc1cc(-c2cccc([N+](=O)[O-])c2)n(-c2ccccc2)n1	21.7	30.9	5.68	12.6	348	33.8	5.94	> 100
COc1ccc(-c2cc(COC(=O)COc3cc(O)c4c(=O)cc(-c5ccccc5)oc4c3)nn2-c2ccc(Cl)cc2)cc1	12.4	5.65	132	> 100	290	46.4	0.35	12.7
Cc1ccc(-c2cc(COC(=O)COc3cc(O)c4c(=O)cc(-c5ccccc5)oc4c3)nn2-c2ccc(Cl)cc2)cc1	17.6	12.4	28.4	7.86	222	40.9	1.44	4.69
Cc1ccc(-n2nc(COC(=O)COc3cc(O)c4c(=O)cc(-c5ccccc5)oc4c3)cc2-c2ccc(F)cc2)cc1	65.8	> 100	10.6	17.8	265	30.2	2.84	4.62
Cc1ccc(-n2nc(COC(=O)COc3cc(O)c4c(=O)cc(-c5ccccc5)oc4c3)cc2-c2ccc(Br)cc2)cc1	32.1	24.7	36.5	2.96	278	39.5	1.08	22.7
O=C(COc1cc(O)c2c(=O)cc(-c3ccccc3)oc2c1)OCc1cc(-c2ccc(F)cc2)n(-c2ccccc2)n1	6.24	> 100	> 20	3.82	187	> 50	2.54	12
O=C(COc1cc(O)c2c(=O)cc(-c3ccccc3)oc2c1)OCc1cc(-c2cccc(C(F)(F)F)c2)n(-c2ccccc2)n1	6.53	4.33	8.58	8.01	271	41.1	4.79	6.68
O=C(COc1cc(O)c2c(=O)cc(-c3ccccc3)oc2c1)OCc1cc(-c2ccc([N+](=O)[O-])cc2)n(-c2ccccc2)n1	15.6	2.04	25.3	22.2	192	42	1.66	17
O=C(COc1cc(O)c2c(=O)cc(-c3ccccc3)oc2c1)OCc1cc(-c2ccc(Cl)c(Cl)c2)n(-c2ccccc2)n1	6.44	6.28	> 7	3.29	233	> 50	6.83	5.52
O=c1cc(-c2ccccc2)oc2cc(O)cc(O)c12 [CHRYSIN]	17.4	25.1		25.7	319			47.8
